From PubChem BioAssay
GSIS activator = GLuc luminescence reporter in INS-1E cells, primary screen for activators of glucose-dependent secretion of insulin; activation, % at 16.6 µM; INS-1E GLuc reporter insulin secretion, 2-3 h; actives 0.61% (n = 370,000); AID 743287;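 active = lowest replicate activation of at least 40%, so every replicate reaches that level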
CaV13 ICDI inh = Disruptors of the CACNA1D IQ motif to Ca2+-dependent inactivation inhibitor domain association, primary screening, Förster resonance energy transfer in intact living …; HEK cells, CFP/YFP FRET ICDI-IQ, plate reader, 10 min; percent FRET-ratio fall versus neutral wells; inhibition, % at 12.3 µM; actives 0.098% (n = 340,000);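 active = mean replicate inhibition of at least 30% and at least 1% of replicates passing that level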
FXN GAA850 act = increases GAA850 frataxin promoter reporter activity. HEK293 lucGAA850 FXN promoter luciferase reporter, 24 h; percent of 10 µM SAHA response. activation, % at 6 µM. actives 0.56% (n = 360,000). AID 540364;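 active = activation above the average of all compounds screened plus 3 SD, cutoff fixed separately per campaign, cut at about 7.5% in these data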
XiGFP reactiv = X-chromosome reactivation activator; actives 0.055% (n = 360,000); XiGFP mouse fibroblasts, % GFP-positive cells imaging, 3 d; cells co-treated with 5-aza-dC sensitizer; scaled so ellipticine positive control = 100%; activation, % at 7.58 µM;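 active = mean normalized replicate activation at least 10% and every replicate at or above 10%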
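Material: XiGFP fibroblasts, SV40-immortalized; Buffer or medium: DMEM containing 5-aza-dC; Compound dosing: single point; Times: 3 days compound exposure.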
Each line names hits and unclear results; the compound was inactive in the other large screens. Sampled rows, rich in hits. Any-hit rate of the full collection: about 1%.

COc1ccc(CN(C)C[C@H]2Oc3ccc(NS(C)(=O)=O)cc3C(=O)N([C@@H](C)CO)C[C@H]2C)cc1	none (no result: CaV13 ICDI inh, FXN GAA850 act)
CCn1c(Cl)c(C=O)s/c1=N\S(=O)(=O)c1ccccc1	GSIS activator 58, XiGFP reactiv 35
O=C(Nc1ccc(Cl)cc1Cl)c1ccc2c(=O)n3c(nc2c1)CCC3	none
O=C(C[C@@H]1C=C[C@H](NC(=O)Nc2cc(F)ccc2F)[C@H](CO)O1)Nc1ccccc1	none (no result: CaV13 ICDI inh, FXN GAA850 act)
CN(C)C(=O)c1cccc(-c2ccc([C@@H]3[C@H](CO)N4C(=O)CN(C(=O)C5CCC5)C[C@@H]34)cc2)c1	none (no result: CaV13 ICDI inh, FXN GAA850 act)
COc1ccc(C(=O)NCC(=O)OCC(=O)Nc2ccc(C)c(S(=O)(=O)N(C)C)c2)cc1OC	GSIS activator 68
COCCNc1nc(NC(C)C)nc2ccsc12	GSIS activator 82
O=C(OCCC12CC3CC(CC(C3)C1)C2)c1ccc(NCc2cc(O)ccc2O)cc1	none
CCOC(=O)C1=CN(CC2CCCO2)C=C(C(=O)OCC)C1c1ccccc1C(F)(F)F (configuration not stated)	CaV13 ICDI inh 76
COC(=O)c1ccc(COC(=O)c2ccc(S(=O)(=O)N3CCC(C)CC3)cc2)o1	none (no result: GSIS activator, XiGFP reactiv)
COc1cccc(C(=O)Nc2ccc3c(c2)OC[C@H](C)N(CC2CC2)C[C@@H](C)[C@@H](OC)CN(C)C3=O)c1	none (no result: CaV13 ICDI inh, FXN GAA850 act)
CCOc1ccc(C(=O)O/N=C(\N)c2ccccn2)cc1OCC	GSIS activator 87 (no result: CaV13 ICDI inh)
CSc1nc(NC(C)C)nc(N2CCOCC2)n1	GSIS activator 116 (no result: XiGFP reactiv)
O=C(C[C@H]1CC[C@H]2[C@@H](COC[C@@H](O)CN2C(=O)Nc2ccccc2)O1)NC1Cc2ccccc2C1	none (no result: CaV13 ICDI inh, FXN GAA850 act)
CCOc1ncccc1C(=O)Nc1ccccc1F	GSIS activator 77
O=C1c2cccc3cccc(c23)C(=O)N1Cc1cccnc1	none
CCCC(=O)Nc1ccc2c(c1)C(=O)N(C)C[C@@H](OC)[C@H](C)CN(C(=O)CC)[C@@H](C)CO2	none (no result: CaV13 ICDI inh, FXN GAA850 act)
C[C@@H]1CCCCO[C@@H](CN(C)Cc2ccccc2)[C@H](C)CN([C@H](C)CO)C(=O)c2cc(NS(=O)(=O)c3cn(C)cn3)ccc2O1	none (no result: CaV13 ICDI inh, FXN GAA850 act)
CCn1c(SCC(=O)OC)nc2sc3c(c2c1=O)CC(C)(C)OC3	GSIS activator 74
C[C@@H]1CC2=C(C(=O)OC(C)(C)O2)[C@H](c2ccc(F)cc2)O1	GSIS activator 56 (no result: FXN GAA850 act)
CC(=O)c1c(C)oc2ccc(NS(=O)(=O)c3ccc(F)cc3C)cc12	GSIS activator 223
O=C(C[C@H]1C[C@@H]2c3cc(NC(=O)NC4CCCC4)ccc3O[C@@H]2[C@H](CO)O1)NCc1ccccc1	none (no result: CaV13 ICDI inh, FXN GAA850 act)
CCCCn1c(-c2ccncc2)nc2c1c(=O)[nH]c(=O)n2CC(C)C	GSIS activator 70 (no result: XiGFP reactiv)
COc1ccccc1-c1cnc2c(c1)C(=O)N([C@@H](C)CO)C[C@@H](C)[C@@H](CN(C)C(C)=O)O2	none
O=C(NN=C1CCCC1)c1cccs1	none
O=C(OCC12CC3CC(CC(C3)C1)C2)c1ccc(NCc2cc(O)ccc2O)cc1	GSIS activator 157
O=C(Cn1nnc(-c2ccccc2)n1)N=Nc1c(O)[nH]c2ccccc12	GSIS activator 93 (no result: XiGFP reactiv)
CC(=O)N1CC2(C1)[C@H](c1ccc(-c3ccccc3C)cc1)[C@@H](CO)N2C(=O)CC1CC1	none (no result: CaV13 ICDI inh, FXN GAA850 act)
COc1ccc(OCC(=O)NNC(=O)Cn2c(=O)cnc3ccccc32)cc1	GSIS activator 76
Cc1ccc(-c2nc3ncccn3c2N)cc1	none (no result: FXN GAA850 act)
CC(=O)N(Cc1cc2cc(C)c(C)cc2n2nnnc12)CC1COCCO1 (configuration not stated)	GSIS activator 63 (no result: CaV13 ICDI inh, XiGFP reactiv)
C[C@@H]1CN([C@@H](C)CO)C(=O)c2cc(NC(=O)Cc3ccccc3)ccc2O[C@@H]1CN(C)Cc1ccc(Cl)c(Cl)c1	none (no result: CaV13 ICDI inh, FXN GAA850 act)
CCOc1ccc2nc(NCCCNS(=O)(=O)c3ccc(F)cc3)c(C#N)cc2c1	CaV13 ICDI inh 33 (no result: XiGFP reactiv)
COc1ccccc1N1CCN(C(=O)c2noc(C)c2[N+](=O)[O-])CC1	GSIS activator 57
C[C@H](CO)N1C[C@H](C)[C@H](CN(C)S(=O)(=O)c2cccs2)Oc2ncc(/C=C/c3ccccc3)cc2C1=O	none (no result: CaV13 ICDI inh, FXN GAA850 act)
CCCN(C)C[C@H]1Oc2ncc(-c3ccccc3F)cc2C(=O)N([C@@H](C)CO)C[C@@H]1C	none (no result: CaV13 ICDI inh, FXN GAA850 act)
CCn1nnc(NC(=O)c2sc3ccccc3c2Cl)n1	GSIS activator 43 (no result: XiGFP reactiv)
CCOC(=O)c1cc2sccc2n1CC(=O)Nc1ccc(OC)cc1OC	none (no result: XiGFP reactiv)
